# ERp5 inh: ERp5 (human) disulfide isomerase inhibition | Q15084 | ERp5 insulin aggregation, absorbance 650 nm, 90 min | inhibition, % at 9.99 µM | hit rate 0.05% among 350,000;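 active means mean replicate inhibition above about 25%, with every replicate also reaching it, limit read from the data, passing the limit was not always enough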
# Target sequence (Q15084 whole entry, looked up): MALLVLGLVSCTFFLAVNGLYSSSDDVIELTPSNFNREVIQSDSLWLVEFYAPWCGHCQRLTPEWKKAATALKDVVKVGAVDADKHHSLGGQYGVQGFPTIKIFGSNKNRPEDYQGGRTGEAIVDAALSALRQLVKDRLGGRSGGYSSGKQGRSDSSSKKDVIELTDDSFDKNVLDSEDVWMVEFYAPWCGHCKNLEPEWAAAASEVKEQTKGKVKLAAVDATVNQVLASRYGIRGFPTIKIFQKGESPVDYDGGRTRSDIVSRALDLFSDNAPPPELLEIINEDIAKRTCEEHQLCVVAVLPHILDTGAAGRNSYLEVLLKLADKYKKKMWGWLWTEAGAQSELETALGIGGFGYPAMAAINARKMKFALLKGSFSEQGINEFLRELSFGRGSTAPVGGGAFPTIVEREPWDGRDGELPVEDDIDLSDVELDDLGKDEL
# PvdQ acylase: P. aeruginosa PvdQ acylase inhibition. purified PvdQ acylase, fluorescence plate reader. inhibition, % at 10 µM. hit rate 0.063% among 340,000. AID 488965; in the data active means inhibition above about 30%, passing the limit was not always enough;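 further: 0% = vehicle neutral wells and 100% = reference inhibitor wells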
# VIM-2 inhibitor: inhibitors of Pseudomonas aeruginosa VIM-2 metallo-beta-lactamase. purified VIM-2, nitrocefin hydrolysis, epi-absorbance fluorescence. inhibition, % at 5.6 µM. hit rate 0.89% among 290,000. AID 1527;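 active means inhibition above the mean of all tested compounds plus 3 SD, cutoff set per screening run, cut at about 7.5% in these data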;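 further: red hydrolysis product quenches plate fluorescence so inhibitors raise well fluorescence; 0% = enzyme with DMSO and 100% = DMSO without enzyme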
# PDI turbidity: inhibitors of human protein disulfide isomerase; P07237; PDI insulin aggregation turbidity, A650, 90 min; inhibition, % at 10 µM; hit rate 0.052% among 350,000;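 active means mean inhibition across replicates of 30% or more, whatever share of single replicates reach that level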
# PglD inh: PglD (C. jejuni) enzyme inhibition; purified PglD enzyme, DTNB colorimetric CoA detection; inhibition, % at 12.5 µM; hit rate 0.098% among 360,000; AID 602405; in the data active means inhibition above about 16%, passing the limit was not always enough
# IMP-1 inh-1: inhibitors of Pseudomonas aeruginosa IMP-1 metallo-beta-lactamase; purified IMP-1, nitrocefin hydrolysis, epi-absorbance fluorescence; inhibition, % at 5.6 µM; hit rate 0.45% among 290,000; AID 1556;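 active means inhibition above the mean plus 3 SD of all compounds in the same screening run, cut at about 4.5% in these data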;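 further: 0% = IMP-1 with DMSO and 100% = DMSO wells lacking enzyme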
#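 System: purified recombinant IMP-1 beta-lactamase. Medium: Zinc- and detergent-supplemented HEPES buffer, pH 7.1. Compound: one 5.6 µM dose […]. Schedule: 15 min preincubation plus 25 min reaction at 25 °C. Technique: Epi-absorbance fluorescence, 480 nm excitation, 530 nm emission.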
# IMP-1 inh-2: blocks IMP-1 metallo-beta-lactamase in VIM-2 selectivity screen; purified IMP-1, nitrocefin hydrolysis, epi-absorbance fluorescence; shares compounds with VIM-2 inhibitor; 1,300 tested, under 10 active; AID 1856; inhibition, % at 5.6 µM; call rule not given here;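 further: 0% = enzyme with vehicle and 100% = vehicle without enzyme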
# VIM-2 FRET ctr: counter-screen for VIM-2 inhibitors: epi-absorbance artifacts via FRET; hit rate 23% among 1,300; shares compounds with VIM-2 inhibitor; AID 1857; inhibition, % at 5.6 µM; purified VIM-2, CCF2 FRET substrate hydrolysis;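 active means inhibition above the mean of all tested compounds plus 3 SD, cut at about 19% in these data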;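 further: 0% = VIM-2 plus DMSO and 100% = no enzyme wells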
# TEM-1 inh: TEM-1 inhibition, counter-screen for VIM-2 inhibitors; shares compounds with VIM-2 inhibitor; Purified TEM-1, nitrocefin hydrolysis, epi-absorbance fluorescence; inhibition, % at 5.6 µM; hit rate 3% among 1,300; AID 1866;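 active means inhibition above that campaign's mean inhibition plus 3 SD, cut at about 0.46% in these data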;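 further: 0% = TEM-1 with DMSO and 100% = TEM-1 with 100 µM potassium clavulanate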
# Target sequence (P62593 whole entry, looked up): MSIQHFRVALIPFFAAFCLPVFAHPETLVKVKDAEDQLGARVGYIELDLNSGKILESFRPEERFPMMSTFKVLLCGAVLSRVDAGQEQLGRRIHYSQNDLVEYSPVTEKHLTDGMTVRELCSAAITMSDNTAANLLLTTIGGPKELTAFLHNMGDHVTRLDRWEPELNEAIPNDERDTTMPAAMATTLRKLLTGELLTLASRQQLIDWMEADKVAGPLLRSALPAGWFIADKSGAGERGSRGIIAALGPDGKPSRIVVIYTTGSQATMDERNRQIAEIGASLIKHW
# VIM-2 inh conf: confirmation of P. aeruginosa VIM-2 metallo-beta-lactamase inhibitors. shares compounds with VIM-2 inhibitor. purified VIM-2, nitrocefin hydrolysis, epi-absorbance. inhibition, % at 5.6 µM. hit rate 96% among 1,300. AID 2187;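 active means inhibition of the VIM-2 beta-lactamase enzyme above about 11% from the earlier first-round screen, limit read from the data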;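 further: 0% = VIM-2 with DMSO and 100% = buffer wells without enzyme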
# * hit, by the source's call; nt = not tested or not shown. A selection: hits, their analogues and other compounds. The true share with any hit is near 1%.
SMILES,ERp5 inh,PvdQ acylase,VIM-2 inhibitor,PDI turbidity,PglD inh,IMP-1 inh-1,IMP-1 inh-2,VIM-2 FRET ctr,TEM-1 inh,VIM-2 inh conf
CCC(=O)Nc1ccc2c(c1)OC[C@H](C)N(Cc1ccccc1C(=O)O)C[C@H](C)[C@@H](OC)CN(C)C2=O,2,nt,nt,nt,nt,nt,nt,nt,nt,nt
COc1ccc2nc(SCC(=O)N3CCN(c4ccc(F)cc4)CC3)c(C#N)cc2c1,nt,-9,15*,-3,0,-2,-4,13,-6,42*
Cc1cc(C)n(-c2ccc([N+](=O)[O-])cc2-c2nn[nH]n2)n1,1,-4,26*,3,nt,-2,-3,53*,-5,33*
C=CCn1c(SCC(=O)NC2CCCC2)nc2scc(-c3ccco3)c2c1=O,nt,-11,-2,4,-2,0,nt,nt,nt,nt
Cc1noc(C)c1S(=O)(=O)Nc1ccc2c(c1)CC(=O)N([C@@H](C)CO)C[C@@H](C)[C@H](CN(C)Cc1ccc(C(=O)Nc3ccccc3N)cc1)O2,3,nt,nt,nt,-3,nt,nt,nt,nt,nt
CO[C@@H]1CN(C)C(=O)c2ccc(NC(=O)c3ccno3)cc2OC[C@H](C)N(C(=O)C2CCC2)C[C@@H]1C,nt,nt,nt,nt,3,nt,nt,nt,nt,nt
CN1CCN(c2ccc(-c3ccc4ccccc4n3)cc2)CC1,-9,-16,68*,1,nt,-2,-2,3,-5,81*
CCOC(=O)C1CCCN(C2CC(=O)N(c3ccc(N4C(=O)CC(N5CCCC(C(=O)OCC)C5)C4=O)cc3)C2=O)C1 (stereo unspecified),nt,-11,-1,5,-16,-2,nt,nt,nt,nt
O=C(Nc1ccc(Cl)cc1C(=O)NCc1cccnc1)c1ccco1,nt,-4,0,0,3,3,nt,nt,nt,nt
COc1cccc(-c2ccc3c(c2)[C@H]2[C@H](CCN2S(=O)(=O)c2ccc(F)cc2)[C@H](CO)N3C)c1,-2,nt,nt,nt,-2,nt,nt,nt,nt,nt
CCN(CC)C(=O)CSc1nnc2c3ccccc3n(C)c2n1,2,-3,14*,6,6,-6,-3,0,-5,24*
O=C(C1CCCO1)N1N=C(c2ccc(Br)cc2)CC1c1ccco1 (stereo unspecified),2,-11,18*,1,-1,-2,-3,57*,-5,36*
CCOc1ccc2nc(NCCNC(=S)NCCCN(C)C)c(C#N)cc2c1,-10,5,13*,9,nt,0,-4,-5,-8,18*
CCCc1cc(N2CCN(C(=O)c3ccco3)CC2)n2c(nc3ccccc32)c1C#N,nt,-10,14*,1,2,1,-3,-10,-5,28*
Cc1cc2cc(C)c3nnc(SCC(=O)NCc4ccco4)n3c2cc1C,nt,1,13*,-3,-5,-4,-1,8,0,24*
CC(=O)N/N=C/c1cc(C(C)(C)C)cc(/C=N/NC(C)=O)c1O,-5,2,39*,-4,-1,1,2,10,-4,55*
COc1cccc(NC(=S)NC(=O)/C=C/c2ccco2)c1,2,-5,-2,5,-4,-2,nt,nt,nt,nt
O=C(O)C(NC(=O)c1ccccc1)=C(Cl)Cl,nt,-2,23*,2,-4,-4,-3,44*,-5,25*
C[C@@H]1CN([C@@H](C)CO)C(=O)c2cc(C#Cc3ccc(F)cc3)cnc2O[C@@H]1CN(C)C(=O)Nc1ccc(F)cc1,10,nt,nt,nt,1,nt,nt,nt,nt,nt
COc1ccccc1NC(=O)N1C[C@@H](C)[C@H](OC)CN(C)C(=O)c2ccc(NC(=O)c3cnccn3)cc2OC[C@H]1C,2,nt,nt,nt,6,nt,nt,nt,nt,nt
O=C(COc1ccc2c3c(c(=O)oc2c1)CCCC3)NCCCN1CCCC1=O,-3,-8,5,6,4,-3,nt,nt,nt,nt
COc1ccccc1-n1c(-c2ccccc2)n[nH]c1=S,-1,4,15*,-5,nt,-4,-2,46*,-7,26*
COc1ccc2c3c(n(C)c2c1)[C@@H](CO)N(Cc1ccccc1F)CC31CCN(C(=O)C2CCC2)CC1,-5,nt,nt,nt,nt,nt,nt,nt,nt,nt
O=C(CSc1nnc(NC(=O)C2CCCCC2)s1)NCc1ccco1,9,-9,28*,7,nt,-4,-4,62*,-7,43*
COC(=O)C[C@@H]1CC[C@H]2[C@@H](COc3ccc(NC(=O)Nc4cccc(C#N)c4)cc3C(=O)N2C)O1,0,nt,nt,nt,-2,nt,nt,nt,nt,nt
SMILES,ERp5 inh,PvdQ acylase,VIM-2 inhibitor,PDI turbidity,PglD inh,IMP-1 inh-1,IMP-1 inh-2,VIM-2 FRET ctr,TEM-1 inh,VIM-2 inh conf
COc1ccc(NC(=O)N(C)C[C@@H]2OCCCC[C@H](C)Oc3ccc(NS(=O)(=O)c4c(C)noc4C)cc3C(=O)N([C@@H](C)CO)C[C@H]2C)cc1,-2,nt,nt,nt,nt,nt,nt,nt,nt,nt
CC(C)OCCCn1c(=NC(=O)c2ccncc2)c(C#N)cc2c(=O)n3ccccc3nc21,nt,-13,1,1,4,1,nt,nt,nt,nt
CCC(=O)N1C[C@H](C)[C@@H](OC)CN(C)C(=O)c2cc(NC(=O)NC(C)C)ccc2OC[C@H]1C,1,nt,nt,nt,2,nt,nt,nt,nt,nt
Nc1nccc(-c2ccc(-n3cnc4ccccc43)cc2)n1,-8,-11,18*,-2,nt,-4,-4,-6,-6,39*
C[C@@H]1CCCCO[C@H](CN(C)C(=O)Nc2ccccc2)[C@H](C)CN([C@@H](C)CO)C(=O)c2cc(NS(C)(=O)=O)ccc2O1,5,nt,nt,nt,-1,nt,nt,nt,nt,nt
CCCCN(CC)CCCNC(=O)c1cc2c(-c3ccc(OC)c(OC)c3)nn(C)c2s1,5,-3,13*,15,-8,-4,-3,1,-5,24*
COCC#Cc1ccc2c(c1)O[C@@H](CN(C)C)[C@@H](C)CN([C@H](C)CO)S2(=O)=O,-5,nt,nt,nt,-4,nt,nt,nt,nt,nt
COc1cccc(NC(=O)N(C)C[C@@H]2Oc3ncc(C#Cc4ccncc4)cc3C(=O)N([C@@H](C)CO)C[C@@H]2C)c1,2,nt,nt,nt,-3,nt,nt,nt,nt,nt
Cn1c(-c2sccc2OCc2ccc(Cl)cc2Cl)n[nH]c1=S,1,-20,34*,-5,nt,-4,-3,62*,-8,43*
CCOC(=O)c1cc(-c2ccc(/C=N\n3cnnc3)o2)ccc1Cl,nt,8,57*,0,25*,0,-3,-4,-6,78*
CCCc1cn(CC[C@H]2CC[C@H](NC(=O)C3CCC3)[C@@H](CO)O2)nn1,-1,nt,nt,nt,-3,nt,nt,nt,nt,nt
CCn1c(O)c(/C=C2\C=Nc3ccccc32)sc1=Nc1ccccc1,-4,3,-2,-3,-6,-3,nt,nt,nt,nt
O=C(C[C@H]1CC[C@H](NS(=O)(=O)c2ccccc2)[C@@H](CO)O1)N1CCC(Cc2ccccc2)CC1,12,nt,nt,nt,nt,nt,nt,nt,nt,nt
CCCC(=O)Nc1ccc2c(c1)OC[C@@H](C)N(CC1CCCC1)C[C@H](C)[C@H](OC)CN(C)C2=O,-2,nt,nt,nt,-1,nt,nt,nt,nt,nt

# Screens deposited in PubChem by several laboratories.
